In ChEMBL document CHEMBL1131119, “N'-Phenylindol-3-ylglyoxylohydrazide derivatives: synthesis, structure-activity relationships, molecular modeling studies, and pharmacological action on brain benzodiazepine receptors” (J Med Chem, 1998):
Activity calls are given as the source filed them. The calls are words filed in the database; no cut-off is given here.

Columns and labels:
[1] = target: GABA-A receptor; anion channel; assay: Inhibition of [3H]-Ro- 15-1788 binding to GABA-A benzodiazepine receptor of bovine brain membranes; type: cell membranes, Bos taurus
Method in brief: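 Bovine cerebral cortex membranes, freeze–thawed and washed in 50 mM Tris-citrate pH 7.4; competition against [3H]Ro 15-1788 by filtration. […] Ki as mean ± SEM of three determinations.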

[2] = target: GABA-A receptor; anion channel (Bos taurus) (UniProt P10063+P08220+P20237+P08219+P10064+P22300); conditions: Brain membranes, at 0.5 µM
Mus musculus [3] = assay: Convulsant effect in mice following subconvulsant PTZ(40 mg/kg, sc) dose, ineffective to 250 mg/kg; type: functional, organism-based; parameters: dose 250 mg/kg
Mus musculus [4] = assay: Antagonistic effect against the anticonvulsant Diazepam (2.5 mg/kg, ip) effect in mice after PTZ (80mg/kg, sc) dose, ineffective to 250 mg/kg; type: functional, organism-based; parameters: dose 250 mg/kg
Mus musculus [5] = assay: Antagonistic effect against PTZ (80 mg/kg, sc) convulsant action in mice; type: functional
Mus musculus [6] = assay: Antagonistic effect against the anticonvulsant Diazepam (2.5 mg/kg, ip) effect in mice after PTZ (80 mg/kg, sc) dose; type: functional
Mus musculus [7] = assay: Antagonistic effect against PTZ (80 mg/kg, sc) convulsant action in mice (ineffective); type: functional, organism-based
Method in brief: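 Groups of 10 mice received graded ip doses (up to 250 mg/kg), suspended in 20% dilute Emulphor (1:1 w/w with ethanol)–80% saline, or vehicle alone. PTZ 80 mg/kg sc followed 30 min later. ED50 was the dose protecting 50% of mice from convulsions. Values are means of at least three determinations.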

Mus musculus [8] = assay: Convulsant effect in mice following subconvulsant PTZ(40 mg/kg, sc) dose; type: functional
Method in brief: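 Groups of 10 mice were given graded ip doses (up to 250 mg/kg) in 20% dilute Emulphor–80% saline, or vehicle alone. A subconvulsant dose of PTZ (40 mg/kg sc) followed 30 min later. ED50 was the dose inducing convulsions in 50% of mice. Values are means of at least three determinations.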

| Structure (SMILES) | Ki [1] | Clonazepam [2] | Proconvulsant action (Mus musculus [3]) | ED50 (Mus musculus [5]) | also measured |
| --- | --- | --- | --- | --- | --- |
| O=C(NNc1ccccc1)C(=O)c1c[nH]c2ccccc12 | 203 nM | 20% | – | – | – |
| O=C1CN=C(c2ccccc2Cl)c2cc([N+](=O)[O-])ccc2N1 | – | 100% | – | – | – |
| O=C(NNc1ccc(Cl)cc1)C(=O)c1c[nH]c2ccccc12 | 62 nM | 16% | inactive | 25 mg/kg | Diazepam antagonism (Mus musculus [4]): inactive |
| CCOC(=O)c1ncn2c1CN(C)C(=O)c1cc(F)ccc1-2 [FLUMAZENIL] | – | – | inactive | – | Diazepam antagonism (Mus musculus [6]): 0.3 |
| O=C(NNc1ccc(F)cc1)C(=O)c1c[nH]c2ccccc12 | 57 nM | 18% | inactive | 60 mg/kg | Diazepam antagonism (Mus musculus [4]): inactive |
| Cc1cccc(NNC(=O)C(=O)c2c[nH]c3ccccc23)c1 | 510 nM | 20% | – | – | – |
| CN(NC(=O)C(=O)c1c[nH]c2ccc([N+](=O)[O-])cc12)c1ccccc1 | 2400 nM | 53% | inactive | 25 mg/kg | Diazepam antagonism (Mus musculus [4]): inactive |
| Cc1ccc(NNC(=O)C(=O)c2c[nH]c3ccccc23)cc1 | 290 nM | 9% | – | – | – |
| COC(=O)c1cc2c(cn1)[nH]c1ccccc12 [BETA-CCM] | – | – | – | – | ED50 (Mus musculus [7]): inactive; Diazepam antagonism (Mus musculus [6]): 0.02; Proconvulsant action (Mus musculus [8]): 19.4 |
| COc1ccc(NNC(=O)C(=O)c2c[nH]c3ccccc23)cc1 | 430 nM | 17% | – | – | – |
| Cn1cc(C(=O)C(=O)NNc2ccccc2)c2ccccc21 | 1200 nM | – | – | – | – |
| CN1C(=O)CN=C(c2ccccc2)c2cc(Cl)ccc21 [DIAZEPAM] | – | – | – | 0.4 mg/kg | – |
| O=C(NNc1ccc([N+](=O)[O-])cc1)C(=O)c1c[nH]c2ccccc12 | 11 nM | 20% | inactive | 10 mg/kg | Diazepam antagonism (Mus musculus [4]): inactive |
| Cn1cc(C(=O)C(=O)NNc2ccc([N+](=O)[O-])cc2)c2ccccc21 | 455 nM | – | – | – | – |
| O=C(NNc1ccc(O)cc1)C(=O)c1c[nH]c2ccccc12 | 3400 nM | – | – | – | – |
